Measured values as given in ChEMBL document CHEMBL1821594, “Synthesis and anticancer evaluation of novel 2-cyclopropylimidazo[2,1-b][1,3,4]-thiadiazole derivatives” (2011).

Experiments:
Assay type in all cases: functional
[1] = test system: OVCAR-4; assay: Antitumor activity against human OVCAR4 cells after 48 hrs by SRB assay; details: OVCAR-4, 48 h
Method in brief: (§1)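 Cells grown in RPMI 1640 with 5% FBS and 2 mM L-glutamine and seeded at 5000–40,000 cells/well according to doubling time. They were preincubated 24 h at 37 °C, 5% CO2, then exposed to DMSO-solubilized compound for 48 h. Adherent cells were fixed with cold TCA (10% final), suspension cells with 16% final. Stained with 0.4% SRB; absorbance at 515 nm. Percent growth calculated against time-zero and control plates.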

[2] = test system: SN12C; assay: Antitumor activity against human SN12C cells after 48 hrs by SRB assay; method in brief: as §1
[3] = test system: LOX IMVI; assay: Antitumor activity against human LOXIMVI cells after 48 hrs by SRB assay; method in brief: as §1
[4] = test system: HCC 2998; assay: Antitumor activity against human HCC2998 cells after 48 hrs by SRB assay; details: HCC 2998, 48 h; method in brief: as §1
[5] = test system: HCT-116; assay: Antitumor activity against human HCT116 cells after 48 hrs by SRB assay; details: HCT-116, 48 h; method in brief: as §1
[6] = test system: HL-60(TB); assay: Antitumor activity against human HL-60(TB) cells after 48 hrs by SRB assay; details: HL-60, 48 h
Method in brief: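 NCI-60 protocol: cells in RPMI 1640 with 5% FBS and 2 mM glutamine, preincubated 24 h at 37 °C with 5% CO2. Compounds from DMSO stock, tested at 10^-5 M single dose or five 10-fold doses, for 48 h. Suspension cells fixed in settled form (16% TCA final), then SRB stained and read at 515 nm. % growth is calculated against time-zero and control plates; GI50, TGI and LC50 are derived.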

[7] = test system: CAKI-1; assay: Antitumor activity against human Caki1 cells after 48 hrs by SRB assay; details: CAKI-1, 48 h; method in brief: as §1
[8] = test system: BT-549; assay: Antitumor activity against human BT549 cells after 48 hrs by SRB assay; details: BT-549, 48 h; method in brief: as §1
[9] = test system: RPMI-8226; assay: Antitumor activity against human RPMI8226 cells after 48 hrs by SRB assay; details: RPMI-8226, 48 h; method in brief: as §1
[10] = test system: IGROV-1; assay: Antitumor activity against human IGROV1 cells after 48 hrs by SRB assay; details: IGROV-1, 48 h; method in brief: as §1
[11] = test system: 786-0; assay: Antitumor activity against human 786-0 cells after 48 hrs by SRB assay; details: 786-0, 48 h; method in brief: as §1
[12] = test system: OVCAR-5; assay: Antitumor activity against human OVCAR5 cells after 48 hrs by SRB assay; details: OVCAR-5, 48 h; method in brief: as §1
[13] = test system: PC-3; assay: Antitumor activity against human PC3 cells after 48 hrs by SRB assay; details: PC-3, 48 h; method in brief: as §1
[14] = test system: SW-620; assay: Antitumor activity against human SW620 cells after 48 hrs by SRB assay; details: SW-620, 48 h
Method in brief: (§2)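 NCI-60 protocol. Cells were grown in RPMI 1640 with 5% FBS and 2 mM L-glutamine, plated at 5000–40,000 cells/well, and preincubated 24 h at 37 °C, 5% CO2. Time-zero plates were TCA-fixed. Compounds were in DMSO and incubated 48 h. Fixation used cold TCA (final 16% for suspension SR; final 10% for adherent lines 2-7). Plates were stained with 0.4% SRB in 1% acetic acid, solubilized in 10 mM Tris base, and read at 515 nm. Percent growth was calculated from Tz, C and Ti.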

[15] = test system: COLO 205; assay: Antitumor activity against human COLO205 cells after 48 hrs by SRB assay; details: COLO 205, 48 h; method in brief: as §1
[16] = test system: K562; assay: Antitumor activity against human K562 cells after 48 hrs by SRB assay; details: K562, 48 h; method in brief: as §1
[17] = test system: KM12; assay: Antitumor activity against human KM12 cells after 48 hrs by SRB assay; details: KM12, 48 h; method in brief: as §1
[18] = test system: OVCAR-3; assay: Antitumor activity against human OVCAR3 cells after 48 hrs by SRB assay; details: OVCAR-3, 48 h; method in brief: as §1
[19] = test system: T47D; assay: Antitumor activity against human T47D cells after 48 hrs by SRB assay; method in brief: as §2
[20] = test system: SK-OV-3; assay: Antitumor activity against human SKOV3 cells after 48 hrs by SRB assay; details: SK-OV-3, 48 h; method in brief: as §1
[21] = test system: HOP-92; assay: Antitumor activity against human HOP92 cells after 48 hrs by SRB assay; details: HOP-92, 48 h; method in brief: as §1
[22] = test system: NCI/ADR-RES; assay: Antitumor activity against human NCI/ADR-RES cells after 48 hrs by SRB assay; method in brief: as §1
[23] = test system: DU-145; assay: Antitumor activity against human DU145 cells after 48 hrs by SRB assay; details: DU-145, 48 h; method in brief: as §1
[24] = test system: NCI-H226; assay: Antitumor activity against human NCI-H226 cells after 48 hrs by SRB assay; details: NCI-H226, 48 h; method in brief: as §1
[25] = test system: U-251; assay: Antitumor activity against human U251 cells after 48 hrs by SRB assay; details: U-251, 48 h; method in brief: as §2
[26] = test system: SK-MEL-2; assay: Antitumor activity against human SK-MEL-2 cells after 48 hrs by SRB assay; details: SK-MEL-2, 48 h; method in brief: as §1
[27] = test system: ACHN; assay: Antitumor activity against human ACHN cells after 48 hrs by SRB assay; method in brief: as §1
[28] = read-out: LC50 (the source's name)

Clc1ccc(-c2nc3sc(C4CC4)nn3c2Br)cc1
GI50 [1]: 12.7 µM
TGI [1]: 82.1 µM
CC50 [1, 28]: > 100 µM
GI50 [2]: 14.3 µM
TGI [2]: > 100 µM
CC50 [2, 28]: > 100 µM
GI50 [3]: 9.2 µM
TGI [3]: > 100 µM
CC50 [3, 28]: > 100 µM
GI50 [4]: 8.19 µM
TGI [4]: > 100 µM
CC50 [4, 28]: > 100 µM
GI50 [5]: 2.96 µM
TGI [5]: > 100 µM
CC50 [5, 28]: > 100 µM
GI50 [6]: 3.34 µM
TGI [6]: > 100 µM
CC50 [6, 28]: > 100 µM
GI50 [7]: 9.69 µM
TGI [7]: > 100 µM
CC50 [7, 28]: > 100 µM
GI50 [8]: 4.07 µM
TGI [8]: > 100 µM
CC50 [8, 28]: > 100 µM
GI50 [9]: 3.22 µM
TGI [9]: > 100 µM
CC50 [9, 28]: > 100 µM
GI50 [10]: 17.3 µM
TGI [10]: > 100 µM
CC50 [10, 28]: > 100 µM
GI50 [11]: 13.6 µM
TGI [11]: > 100 µM
CC50 [11, 28]: > 100 µM
GI50 [12]: 31.9 µM
TGI [12]: > 100 µM
CC50 [12, 28]: > 100 µM
GI50 [13]: 2.22 µM
TGI [13]: > 100 µM
CC50 [13, 28]: > 100 µM
GI50 [14]: 6.88 µM
TGI [14]: > 100 µM
CC50 [14, 28]: > 100 µM
GI50 [15]: 7.23 µM
TGI [15]: > 100 µM
CC50 [15, 28]: > 100 µM
GI50 [16]: 1.79 µM
TGI [16]: > 100 µM
CC50 [16, 28]: > 100 µM
GI50 [17]: 3.77 µM
TGI [17]: > 100 µM
CC50 [17, 28]: > 100 µM
GI50 [18]: 4.63 µM
TGI [18]: > 100 µM
CC50 [18, 28]: > 100 µM
GI50 [19]: 4.49 µM
TGI [19]: 73.5 µM
CC50 [19, 28]: > 100 µM
GI50 [20]: 35 µM
TGI [20]: > 100 µM
CC50 [20, 28]: > 100 µM
GI50 [21]: 5.59 µM
TGI [21]: 37.9 µM
CC50 [21, 28]: > 100 µM
GI50 [22]: 4.18 µM
TGI [22]: > 100 µM
CC50 [22, 28]: > 100 µM
GI50 [23]: 19.2 µM
TGI [23]: > 100 µM
CC50 [23, 28]: > 100 µM
GI50 [24]: 4.99 µM
TGI [24]: > 100 µM
CC50 [24, 28]: > 100 µM
GI50 [25]: 4.29 µM
TGI [25]: > 100 µM
CC50 [25, 28]: > 100 µM
GI50 [26]: 11 µM
TGI [26]: 59.3 µM
CC50 [26, 28]: > 100 µM
GI50 [27]: 7.07 µM
TGI [27]: > 100 µM
CC50 [27, 28]: > 100 µM
